The text below walks through data of ChEMBL document CHEMBL1144421, “Class II (IIa)-selective histone deacetylase inhibitors. 1. Synthesis and biological evaluation of novel (aryloxopropenyl)pyrrolyl hydroxyamides” (J Med Chem, 2005).

A short description of test [1]: Inhibitory concentration against maize histone deacetylase 1-B (class I HDAC).
Test [2] in a line: Inhibitory concentration against maize histone deacetylase 1-A (class IIa HDAC).
For test [3], the target named is T1, Histone deacetylase HD2 (Zea mays, UniProt Q94F81).
T1 sequence (Q94F81 whole entry): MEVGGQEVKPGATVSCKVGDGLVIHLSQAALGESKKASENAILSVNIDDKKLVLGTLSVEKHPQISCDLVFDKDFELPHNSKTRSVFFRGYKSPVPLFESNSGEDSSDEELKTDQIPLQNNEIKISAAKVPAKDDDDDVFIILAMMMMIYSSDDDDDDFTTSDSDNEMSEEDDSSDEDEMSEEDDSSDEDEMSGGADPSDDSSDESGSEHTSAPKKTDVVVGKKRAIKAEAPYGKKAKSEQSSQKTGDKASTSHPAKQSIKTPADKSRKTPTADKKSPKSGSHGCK
Nature of the test: Inhibitory concentration against maize histone deacetylase 2. The gist of the method: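 Maize HD2 deacetylase assay using [³H]acetate-prelabeled chicken reticulocyte histones (2 mg/mL, 10 µL) at 30 °C for 30 min. Released tritiated acetic acid was extracted with ethyl acetate after HCl/acetate stop, then scintillation counted. IC50 from triple determinations, given as mean ± SD of at least three experiments.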

Test [4] has as its target T2, Histone deacetylase HD2 (Zea mays) (UniProt Q94F81).
T2 sequence (whole entry): T1 sequence (Q94F81 whole entry)
Nature of the test: Inhibitory activity against maize histone deacetylase 2 at 20.5 uM. An outline of the steps:
(§1)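 Maize HD2 enzyme preincubated at 30 °C, then incubated 30 min with [³H]acetate-prelabeled chicken reticulocyte core histones (10 µL of 2 mg/mL) as substrate. Reaction stopped with 1 M HCl/0.4 M acetate. Released [³H]acetic acid was extracted into ethyl acetate and counted by liquid scintillation. Percent inhibition at one fixed concentration; means of at least three separate experiments. Blank solvent served as negative control.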

Test [5] addresses T2, Histone deacetylase HD2 (Zea mays). Nature of the test: Inhibitory activity against maize histone deacetylase 2 at 20.6 uM. An outline of the steps: as §1
The nature of test [6]: Selectivity for class IIa HDACs as ratio of IC50 for maize histone deacetylase 1-B and 1-A. An outline of the steps:
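Maize HD1-B (class I homologue) and HD1-A (class IIa homologue) were each assayed on [³H]acetate-prelabeled chicken reticulocyte histones for 30 min at 30 °C. Released [³H]acetate was extracted with ethyl acetate and scintillation counted. IC50s came from dilutions starting at 40 µM, at least three experiments. Selectivity = IC50(HD1-B)/IC50(HD1-A).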

Test [7] deals with T2, Histone deacetylase HD2 (Zea mays). Nature of the test: Inhibitory activity against maize histone deacetylase 2 at 23.3 uM. An outline of the steps:
as §1

For test [8] the target is unchanged. Nature of the test: Inhibitory activity against maize histone deacetylase 2 at 24.5 uM. The gist of the method:
as §1

The target is the same in test [9]. Nature of the test: Inhibitory activity against maize histone deacetylase 2 at 24.8 uM. The gist of the method:
as §1

Test [10] has the same target. The following applies: 22.2 uM.
Test [11] shares this target. Nature of the test: Inhibitory activity against maize histone deacetylase 2 at 26 uM. An outline of the steps: as §1
Test [12] has the same target. Nature of the test: Inhibitory activity against maize histone deacetylase 2 at 21.1 uM. The gist of the method:
as §1

Test [13] shares this target. Nature of the test: Inhibitory activity against maize histone deacetylase 2 at 40 uM. The gist of the method:
as §1

The target is the same in test [14]. Nature of the test: Inhibitory activity against maize histone deacetylase 2 at 23.7 uM. An outline of the steps: as §1
Test [15] has the same target. Nature of the test: Inhibitory activity against maize histone deacetylase 2 at 23.6 uM. An outline of the steps:
as §1

Test [16] shares this target. Nature of the test: Inhibitory activity against maize histone deacetylase 2 at 20.2 uM. The gist of the method: as §1
Test [17] shares this target. Nature of the test: Inhibitory activity against maize histone deacetylase 2 at 25.2 uM. An outline of the steps: as §1

In general, IC50 refers to the point on the concentration scale where inhibition reaches its midpoint. A high value points to weaker potency. For orientation: inhibition means the drop in the measured response relative to a control, in per cent. Read a high inhibition as strong suppression. In the case of `Cn1cc(/C=C/C(=O)c2cccc(Br)c2)cc1/C=C/C(=O)NO`, the IC50 in test [1] was determined as 1100 nM; in test [2], 1600 nM; in test [3] it was 2100 nM. Also, the inhibition in test [4] was 76.8%.

In [5], `Cn1cc(/C=C/C(=O)c2ccc(-c3ccccc3)cc2)cc1/C=C/C(=O)NO` came in with an inhibition of 34%. Besides, the SI in test [6] was determined as 14.4. Also, the results for the IC50 in test [1], in test [2] and in [3] were 31800 nM, 2200 nM and 26500 nM, respectively.

Regarding `Cn1cc(/C=C/C(=O)c2cccc(Cl)c2)cc1/C=C/C(=O)NO`, the SI in [6] turned out to be 71.4. The inhibition in test [7] is 49%. Further, the figures for the IC50 in test [1] and in [2] were 31400 nM and 440 nM, respectively.

`Cn1cc(/C=C/C(=O)c2ccccc2F)cc1/C=C/C(=O)NO`: in test [6], the SI was 34. The IC50 came out at 3400 nM in test [1], 100 nM in test [2] and 7100 nM in test [3]. For the same compound, the inhibition in test [8] was determined as 73.9%.

As for `Cc1ccc(C(=O)/C=C/c2cc(/C=C/C(=O)NO)n(C)c2)cc1`, the SI in test [6] turned out to be 9.6. This compound also displayed an inhibition in test [9] of 65%. Further, the IC50 in test [1] amounted to 4800 nM; in test [2], 500 nM.

As for `Cn1cc(/C=C/C(=O)c2ccccc2Cl)cc1/C=C/C(=O)NO`, in test [6], the SI was determined as 32. In test [7], this compound yielded an inhibition of 79.1%. Further, the IC50 was 1600 nM in [1] and 50 nM in test [2].

With `Cn1cc(/C=C/C(=O)c2cccc(F)c2)cc1/C=C/C(=O)NO`, the SI in test [6] stood at 176. The IC50 in [1] is 38800 nM; in test [2], 220 nM; in test [3] it was 22000 nM. This compound came in with an inhibition in [8] of 56.5%.

Take `Cn1cc(/C=C/C(=O)c2cccc3ccccc23)cc1/C=C/C(=O)NO`: the SI in [6] came to 33. The compound further came in with an inhibition in [10] of 92%. Moreover, the figures for the 50% inhibitory concentration (IC50) in test [1], in [2] and in test [3] were 330 nM, 10 nM and 200 nM, respectively.

In the case of `Cn1cc(/C=C/C(=O)c2ccccc2)cc1/C=C/C(=O)NO`, the IC50 in test [1] was determined as 260 nM; in [2], 190 nM. Also, in test [11], the inhibition came to 92.3%.

Turning to `Cn1cc(/C=C/C(=O)c2cccc(C(F)(F)F)c2)cc1/C=C/C(=O)NO`, the SI in test [6] was determined as 17.1. In addition, the inhibition in [12] is 46.1%. In addition, the IC50 is 159000 nM in test [1], 9300 nM in test [2] and 49000 nM in test [3].

Regarding `Cc1ccccc1C(=O)/C=C/c1cc(/C=C/C(=O)NO)n(C)c1`, the SI in [6] was 6.5. In addition, in [9], the inhibition was determined as 96%. Also, the concentration for half-maximal inhibition (IC50) in test [1] is 390 nM; in test [2], 60 nM.

Regarding `O=C(CCCCCCC(=O)Nc1ccc([C@H]2O[C@@H](CSc3nc(-c4ccccc4)c(-c4ccccc4)o3)C[C@@H](c3ccc(CO)cc3)O2)cc1)NO` [TUBACIN], the SI in test [6] is 2.2. For the same compound, the IC50 in [1] worked out at 980 nM; in test [2] it was 450 nM; in test [3], 2000 nM. The compound also came in with an inhibition in test [13] of 92.9%.

In the case of `CC/C(=C\c1cc(/C=C/C(=O)NO)n(C)c1)C(=O)c1ccccc1`, in [6], the SI turned out to be 20.4. This compound registered an inhibition in test [14] of 93%. Besides, the figures for the concentration for half-maximal inhibition (IC50) in test [1], in test [2] and in test [3] were 4500 nM, 220 nM and 420 nM, respectively.

On to `COc1cccc(C(=O)/C=C/c2cc(/C=C/C(=O)NO)n(C)c2)c1`, for which the IC50 in [1] was found to be 600 nM; in [2] it was 390 nM; in test [3] it was 540 nM. Further, in test [15], the inhibition amounted to 78.2%.

As for `Cn1cc(/C=C/C(=O)c2cccc(OC(F)(F)F)c2)cc1/C=C/C(=O)NO`, the SI in [6] came out at 3.3. Besides, the values for the IC50 in test [1], in [2] and in test [3] were 298000 nM, 90000 nM and 176000 nM, respectively. This compound also yielded an inhibition in test [16] of 19.5%.

Take `Cn1cc(/C=C/C(=O)c2ccccc2Br)cc1/C=C/C(=O)NO`: the figures for the IC50 in [1], in [2] and in test [3] were 180 nM, 210 nM and 360 nM, respectively. In [4], this compound returned an inhibition of 92.4%.

For `C/C(=C\c1cc(/C=C/C(=O)NO)n(C)c1)C(=O)c1ccccc1`, the inhibition in test [9] amounted to 89.9%. Besides, the concentration for half-maximal inhibition (IC50) in [1] stood at 570 nM; in test [2] it was 780 nM; in test [3], 680 nM.

Take `Cn1cc(/C=C/C(=O)c2ccc(F)cc2)cc1/C=C/C(=O)NO`: the IC50 was determined as 24900 nM in test [1], 15700 nM in test [2] and 35300 nM in test [3]. Moreover, the inhibition in test [8] is 33.2%.

Regarding `Cn1cc(/C=C/C(=O)c2ccc3ccccc3c2)cc1/C=C/C(=O)NO`, in test [6], the SI stood at 45. The half-maximal inhibitory concentration (IC50) in test [2] stood at 40 nM; in test [3], 1800 nM. In addition, the inhibition in [17] turned out to be 62.9%.

For `COc1ccccc1C(=O)/C=C/c1cc(/C=C/C(=O)NO)n(C)c1`, the IC50 in test [1] was determined as 170 nM; in test [2] it was 160 nM; in test [3] it was 250 nM. The compound also registered an inhibition in test [15] of 95.7%.

For `Cn1cc(/C=C/C(=O)c2ccc(Br)cc2)cc1/C=C/C(=O)NO`, the IC50 came to 24300 nM in [1], 20300 nM in test [2] and 28500 nM in [3]. For the same compound, in test [4], the inhibition was 41.7%.

Turning to `COc1ccc(C(=O)/C=C/c2cc(/C=C/C(=O)NO)n(C)c2)cc1`, the IC50 in [1] is 800 nM; in [2], 790 nM; in test [3], 570 nM. Further, in test [15], the inhibition stood at 74.2%.

Compound `Cn1cc(/C=C/C(=O)c2ccc(Cl)cc2)cc1/C=C/C(=O)NO` gave an inhibition in test [7] of 45.5%. For the same compound, the IC50 was 29400 nM in test [1] and 18600 nM in [2].

As for `CC(/C=C/C(=O)NO)=C\[C@@H](C)C(=O)c1ccc(N(C)C)cc1` [TRICHOSTATIN], the half-inhibitory concentration (IC50) in [1] is 0.4 nM; in test [2], 0.8 nM.

Consider `Cc1cccc(C(=O)/C=C/c2cc(/C=C/C(=O)NO)n(C)c2)c1`, for which the SI in [6] amounted to 14.7. The compound also had an inhibition in [9] of 72%. Further, the values for the IC50 in test [1] and in [2] were 2500 nM and 170 nM, respectively.
